{"source": "paper PMC2871064", "about": "(Cancer research, 2010)", "key": {"stage 4 melanoma": {"tested_on": "stage 4 melanoma", "settings": "cited from earlier work"}, "A375 cells": {"tested_on": "A375 cells", "assay": "Binding of [^131I]MIP-1145 to amelanotic A375 cells", "format": "cell-based, human", "how_it_was_run": "(§1)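 Cells per well: 50,000 for SK-MEL-3, 25,000 for A375, attached overnight. Time course: up to 6 h at 37 °C with 11.5 nM tracer (~9 × 10⁵ CPM/well) in D-MEM/0.5% BSA. Acid wash (50 mM glycine, 150 mM NaCl, pH 3.0, 4 °C, 5 min) strips the surface fraction for gamma counting; cells are scintillation-counted. Competition: 2 h, 3.6 nM tracer plus 1.6–1,600 nM unlabeled compound.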"}, "SK-MEL-3 cells": {"tested_on": "SK-MEL-3 cells", "assay": "Binding of [^131I]MIP-1145 to melanotic SK-MEL-3 cells", "format": "cell-based, human", "how_it_was_run": "as §1"}, "[1]": {"settings": "2 hours, 3.6 nM tracer, up to 1.6 uM cold compound"}}, "note": "Like-named read-outs stand apart in the source and are kept apart here.", "data": [{"molecule": "CN(C)/N=N/c1[nH]cnc1C(N)=O", "note": "[Dacarbazine]", "values": [{"measurement": "Objective response rate", "setting": "stage 4 melanoma; stage 4 melanoma patients", "value": 16, "unit": "%"}]}, {"molecule": "CCN(CC)CCNC(=O)c1cc(I)c(NC(=O)c2ccc(F)cc2)cc1OC", "note": "[MIP-1145, N-(2-diethylamino-ethyl)-4-(4-fluoro-benzamido)-5-iodo-2-methoxy-benzamide]", "values": [{"measurement": "Competition by non-radiolabeled MIP-1145 for [^131I]MIP-1145 binding", "setting": "A375 cells; [1]", "value": "very little competition"}, {"measurement": "Cell associated fraction of the total added", "setting": "A375 cells; after 6 hours, 11.5 nM", "value": "about 13%"}, {"measurement": "Competition by non-radiolabeled MIP-1145 for [^131I]MIP-1145 binding", "setting": "SK-MEL-3 cells; [1]", "value": "very little competition"}, {"measurement": "Cell associated fraction of the total added", "setting": "SK-MEL-3 cells; after 6 hours, 11.5 nM", "value": "approximately 43%"}]}, {"molecule": "interferon alpha-2b", "values": [{"measurement": "Objective response rate", "setting": "stage 4 melanoma; stage 4 disease, high-dose", "value": 14, "unit": "%"}]}]}
